Data set [1] is described as follows: folding enthalpy; higher = less favourable; fluorescence melt of hairpins on a sequencing array, two-state fit. As to conditions: sodium 0.088 M. Put shortly: (§1)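 On a sequenced MiSeq flow cell, library hairpins with annealed Cy3 and quencher oligos were imaged for Cy3 fluorescence in 2.5 °C steps up to 60 °C, in 50 mM Na-HEPES pH 8.0, 25 mM NaCl. Normalisation used pre-quench Cy3 and control constructs. Bootstrapped two-state fits gave melting temperature and folding enthalpy, combined by inverse variance across four replicates and with fitted temperatures raised by 9.35 °C to match UV melts.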

Data set [2] is described as follows: melting temperature; fluorescence melt of hairpins on a sequencing array, two-state fit, raised by 9.35 °C to match UV melts. As to conditions: sodium 0.088 M. In short, it runs like this: as §1

From the array DNA melting data of Ke et al. (doi:10.1101/2024.01.08.574731) come the findings set out here.

As to GCTGAGCGAAAGCTAAGC (((.(((....))).))), the folding enthalpy in data set [1] was -50.4 kcal/mol. The Tm in data set [2] is 56.1 °C.
Take GCTGAGCGAAAGCTCCGC ((.((((....)))).)): the folding enthalpy in data set [1] is -19.7 kcal/mol. Also, in data set [2], the Tm was found to be 57.7 °C.
Consider GCTGAGCGAAAGCTGGGC ((..(((....)))..)), for which the folding enthalpy in data set [1] was -19.8 kcal/mol. Also, in data set [2], the Tm is 50.3 °C.
The matching figures for GCTGAGCGAAAGCTTGGC ((..(((....)))..)): -20.9 kcal/mol and 55.4 °C.
The matching figures for GCTGAGGGAAACCTTGGC ((..(((....)))..)): -26.6 kcal/mol and 38.1 °C.
As for GCTGAGGGAAACTTCAGC (((((.(....).))))), in data set [1], the folding enthalpy was -32.5 kcal/mol. For the same sequence, the Tm in data set [2] turned out to be 48.6 °C.
The like results for GCTGAGTCGAAAGACAGC (((..(((....)))))) were, in that order, -20.8 kcal/mol and 44.5 °C.
The matching figures for GCTGATGGAAACATCGGC ((.((((....)))).)): -43 kcal/mol and 54.1 °C.
The like results for GCTGATGGAAACATTAGC (((.(((....))).))) were, in that order, -37.4 kcal/mol and 46.5 °C.
Take GCTGCAACGAAAGTTAGC (((..(((....)))))): the folding enthalpy in data set [1] was -17.2 kcal/mol. Also, the Tm in data set [2] was found to be 39.8 °C.
Regarding GCTGCACGAAAGTGAGC (((.(((....)))))), the folding enthalpy in data set [1] was -18.8 kcal/mol. The Tm in data set [2] was 51.3 °C.
The matching figures for GCTGCACGAAAGTGGAGC (((.(((....))).))): -34.2 kcal/mol and 65.6 °C.
With GCTGCACGAAAGTGTAGC (((.(((....))).))), in data set [1], the folding enthalpy was -43.9 kcal/mol. Also, the Tm in data set [2] came to 65 °C.
The matching figures for GCTGCAGGAAACTGTAGC (((.(((....))).))): -34.3 kcal/mol and 52 °C.
The like results for GCTGCCGAAAGGCGCAGC ((((((....)))..))) were, in that order, -13.6 kcal/mol and 51.3 °C.
The matching figures for GCTGCCGCGAAAGCGAGC (((..(((....)))))): -9.35 kcal/mol and 57.6 °C.
For GCTGCCGGAAACGGCAAC (.(((((....))))).), the folding enthalpy in data set [1] was -10.9 kcal/mol. Further, the Tm in data set [2] was found to be 47.4 °C.
The like results for GCTGCCGGAAACGGTAGC (((.(((....))).))) were, in that order, -39.9 kcal/mol and 64 °C.
The matching figures for GCTGCGCGAAAGCATAGC (((..((....))..))): -18.2 kcal/mol and 46.5 °C.
The like results for GCTGCGCGAAAGCCAAGC (((..((....))..))) were, in that order, -18.9 kcal/mol and 48.9 °C.
Take GCTGCGCGAAAGCCCAGC ((((.((....)).)))): the folding enthalpy in data set [1] is -31.1 kcal/mol. Further, the Tm in data set [2] is 63.5 °C.
On to GCTGCGCGAAAGCGACGC ((..(((....)))..)), for which the folding enthalpy in data set [1] was -19.4 kcal/mol. In addition, in data set [2], the Tm was 56 °C.
Turning to GCTGCGCGAAAGCGAGGC ((..(((....)))..)), the folding enthalpy in data set [1] was -20.3 kcal/mol. Besides, the Tm in data set [2] is 60.6 °C.
Consider GCTGCGCGAAAGCGCCGC ((.((((....)))).)), for which the folding enthalpy in data set [1] was -15.3 kcal/mol. Besides, in data set [2], the Tm is 63.1 °C.
Take GCTGCGCGAAAGCGGTGC ((..(((....)))..)): the folding enthalpy in data set [1] is -19.6 kcal/mol. In addition, in data set [2], the Tm is 55.1 °C.
The like results for GCTGCGCGAAAGCGTTGC ((..(((....)))..)) were, in that order, -18.9 kcal/mol and 56.7 °C.
The matching figures for GCTGCGGGAAACTGCAGC (((((.(....).))))): -40.6 kcal/mol and 64.5 °C.
The like results for GCTGCTACGAAAGTAAGC (((..(((....)))))) were, in that order, -17.1 kcal/mol and 41.5 °C.
In the case of GCTGCTGGAAACGGCAGC (((((.(....).))))), in data set [1], the folding enthalpy was -44.6 kcal/mol. Further, the Tm in data set [2] was 63.1 °C.
The matching figures for GCTGCTTCGAAAGAAAGC (((..(((....)))))): -18 kcal/mol and 39.6 °C.
GCTGGAGCGAAAGCTAGC (((..(((....)))))): the folding enthalpy in data set [1] is -16.6 kcal/mol. The Tm in data set [2] is 49.9 °C.
The matching figures for GCTGGCGAAAGCCAAAGC ((((((....)))..))): -18.2 kcal/mol and 53.5 °C.
The like results for GCTGGCGAAAGCCATAGC ((((((....)))..))) were, in that order, -16.2 kcal/mol and 52.3 °C.
The like results for GCTGGCGAAAGCCCAAGC ((((((....)))..))) were, in that order, -15.3 kcal/mol and 50 °C.
For the sequence GCTGGCGAAAGCCCAGC ((((((....))).))), in data set [1], the folding enthalpy is -23.1 kcal/mol. Moreover, the Tm in data set [2] was determined as 65.7 °C.
Take GCTGGCGAAAGCCGAAGC ((((((....)))..))): the folding enthalpy in data set [1] was -16.5 kcal/mol. Also, the Tm in data set [2] was 50.8 °C.
